The values that follow come from ChEMBL document CHEMBL3421533, “The Discovery of Orally Bioavailable Tyrosine Threonine Kinase (TTK) Inhibitors: 3-(4-(heterocyclyl)phenyl)-1H-indazole-5-carboxamides as Anticancer Agents” (J Med Chem, 2015).

As a reminder, the IC50 is the midpoint of a concentration-inhibition curve. One may read the GI50 as the concentration giving 50% growth inhibition. A low value points to greater sensitivity of the cells. In general, half-life refers to the time in which the quantity being followed falls by half. High values mean slow decline, low ones rapid decline. As a reminder, the AUC(0-inf) is the area under the concentration-time curve extrapolated to infinity. In general, EC50 refers to the concentration giving half of the maximal effect. A low value points to higher potency in that assay.

The target in data set [1] is T1, Dual specificity protein kinase TTK (Homo sapiens, UniProt P33981).
T1 sequence (P33981 whole entry): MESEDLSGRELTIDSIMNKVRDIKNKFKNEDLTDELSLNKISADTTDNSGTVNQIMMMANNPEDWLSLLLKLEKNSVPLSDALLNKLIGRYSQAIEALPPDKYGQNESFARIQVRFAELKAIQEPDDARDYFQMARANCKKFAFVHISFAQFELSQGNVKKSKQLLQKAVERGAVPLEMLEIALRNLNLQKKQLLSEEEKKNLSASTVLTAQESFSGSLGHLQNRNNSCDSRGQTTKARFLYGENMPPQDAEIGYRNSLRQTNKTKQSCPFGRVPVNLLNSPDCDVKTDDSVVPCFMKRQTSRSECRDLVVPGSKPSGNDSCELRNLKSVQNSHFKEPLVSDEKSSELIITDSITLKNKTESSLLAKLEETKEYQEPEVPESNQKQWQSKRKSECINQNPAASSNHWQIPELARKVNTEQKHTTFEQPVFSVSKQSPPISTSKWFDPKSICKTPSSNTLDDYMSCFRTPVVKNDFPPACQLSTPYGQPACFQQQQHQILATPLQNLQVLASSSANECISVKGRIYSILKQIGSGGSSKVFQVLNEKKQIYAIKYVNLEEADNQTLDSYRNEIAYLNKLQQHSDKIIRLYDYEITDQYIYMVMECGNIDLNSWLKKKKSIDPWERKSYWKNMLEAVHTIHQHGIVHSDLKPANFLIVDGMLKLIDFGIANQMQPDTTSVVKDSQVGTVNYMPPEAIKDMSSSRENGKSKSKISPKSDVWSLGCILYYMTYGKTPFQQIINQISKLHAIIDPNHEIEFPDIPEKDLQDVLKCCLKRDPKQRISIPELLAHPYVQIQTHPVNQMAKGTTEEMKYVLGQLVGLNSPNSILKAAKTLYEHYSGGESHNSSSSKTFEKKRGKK
In words: Inhibition of amino terminal GST-fused full length human TTK using His6-SUMO-TTK-N as substrate preincubated for 15 mins prior to ATP addition by indirect ELISA detection system. On the technique in general: In an ELISA, binding on a coated surface is turned into a signal by an enzyme label.

In data set [2] the test system is MDA-MB-468. In words: Cytotoxicity against human MDA-MB-468 cells after 5 days by sulforhodamine B assay. Type of data set: functional. The gist of the method:
(§1)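 Cancer lines were seeded at 800–6000 cells per well according to growth rate, 24 h before compound overlay. After culture, cells were fixed in situ and stained with sulforhodamine B. GI50 values were derived by curve fitting.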
In general terms: Sulforhodamine B stains cellular protein and so reports cell mass.

Data set [3] deals with T2, Aurora kinase A (Homo sapiens, UniProt O14965).
T2 sequence (O14965 whole entry): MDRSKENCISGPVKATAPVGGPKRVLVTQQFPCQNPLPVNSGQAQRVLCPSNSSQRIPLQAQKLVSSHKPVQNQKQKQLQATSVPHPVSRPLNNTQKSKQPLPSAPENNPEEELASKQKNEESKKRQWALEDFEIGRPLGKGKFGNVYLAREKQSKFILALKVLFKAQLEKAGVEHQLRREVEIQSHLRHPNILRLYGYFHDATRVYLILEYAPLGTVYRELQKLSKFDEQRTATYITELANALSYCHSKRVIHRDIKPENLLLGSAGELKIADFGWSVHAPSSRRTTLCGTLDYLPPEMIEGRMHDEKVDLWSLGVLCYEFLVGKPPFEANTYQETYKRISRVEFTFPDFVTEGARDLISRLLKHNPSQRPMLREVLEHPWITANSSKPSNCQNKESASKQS
The experiment in a line: Inhibition of recombinant AURKA (unknown origin) preincubated for 15 mins prior to ATP addition by FRET-based homogenous assay.

The target in data set [4] is Cytochrome P450 3A4 (Homo sapiens, UniProt P08684). The experiment in a line: Inhibition of human CYP3A4 using BFC as substrate preincubated for 10 mins followed by enzyme/substrate addition measured after 30 mins by fluorescence assay. Type of data set: ADME.
Chain of Cytochrome P450 3A4 (P08684 whole entry): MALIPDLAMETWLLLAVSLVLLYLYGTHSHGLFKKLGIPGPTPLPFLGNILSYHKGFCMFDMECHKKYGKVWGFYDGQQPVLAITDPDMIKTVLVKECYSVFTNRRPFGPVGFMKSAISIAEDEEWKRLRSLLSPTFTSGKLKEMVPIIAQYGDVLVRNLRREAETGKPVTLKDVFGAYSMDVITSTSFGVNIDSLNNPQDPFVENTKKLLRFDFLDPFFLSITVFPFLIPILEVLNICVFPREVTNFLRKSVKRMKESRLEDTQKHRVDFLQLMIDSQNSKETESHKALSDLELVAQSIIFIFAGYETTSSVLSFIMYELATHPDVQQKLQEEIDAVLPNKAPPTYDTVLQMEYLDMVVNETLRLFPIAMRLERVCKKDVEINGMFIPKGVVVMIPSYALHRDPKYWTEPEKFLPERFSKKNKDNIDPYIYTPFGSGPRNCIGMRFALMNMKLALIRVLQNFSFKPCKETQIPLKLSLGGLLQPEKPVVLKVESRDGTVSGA
Data set [5] is described as follows: Half life in mouse liver microsomes at 1 uM by LC-MS analysis. The format is ADME. The settings on record: liver microsomes. For orientation: Liver microsomes are a subcellular fraction often used to study metabolism.
A short description of data set [6]: AUCinfinity in athymic CD1 nude mouse at 10 mg/kg, po by LC-MS/MS analysis. On the set-up: time infinity, dose 10 mg/kg, route oral. The format is ADME, organism-based, Plasma. The settings on record: athymic CD1 nude, plasma.
The target in data set [7] is Proto-oncogene tyrosine-protein kinase receptor Ret (Homo sapiens, UniProt P07949, V804L). The experiment in a line: Inhibition of human Ret V804L mutant by millipore radiometric assay. In short, it runs like this:
(§2)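 Radiometric profiling against a 278-kinase panel was done with ATP at Km. Half-maximal inhibitory concentrations were then determined for the kinases most inhibited.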

For data set [8], the target named is Proto-oncogene tyrosine-protein kinase receptor Ret (Homo sapiens, UniProt P07949, V804M). In words: Inhibition of human Ret V804M mutant by millipore radiometric assay. In short, it runs like this:
as §2

Data set [9] has as its target T1, Dual specificity protein kinase TTK. The experiment in a line: Inhibition of TTK (unknown origin) transfected in human HCT116 cells after 4 hrs by near infrared imager analysis. The format is cell-based, HCT-116. The gist of the method: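 HCT116 cells transfected with wild-type TTK were arrested with nocodazole (200 ng/mL, 17 h). They were pretreated with MG132 (15 μM, 30 min), then exposed to compound or DMSO for 4 h. Blots were probed for phospho-TTK (Thr12/Ser15), phospho-Aurora A (Thr288)/B (Thr232), TTK and GAPDH. Bands were quantified by near-infrared imaging, and EC50 was fitted.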

Data set [10] in a line: Cytotoxicity against HMEC after 5 days by sulforhodamine B assay. Type of data set: cell-based. The settings on record: human, HMEC cells. In short, it runs like this: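 Cells were seeded at 800–6000 per well according to growth rate, 24 h before compound overlay. After culture they were fixed in situ and stained with sulforhodamine B. GI50 was calculated by curve fitting.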

The test system of data set [11] is HT-29. The experiment in a line: Cytotoxicity against human HT-29 cells after 5 days by sulforhodamine B assay. The format is functional. The settings on record: HT-29, 120 h. The gist of the method: as §1
Data set [12] in a line: Plasma protein binding in dog. As to conditions: read-out: PPB (converted). Type of data set: ADME, cell-free, Canis lupus familiaris.
Data set [13] can be described thus: Plasma protein binding in human. The format is ADME, cell-free. As to conditions: read-out: PPB (converted).

Chain of Proto-oncogene tyrosine-protein kinase receptor Ret (Homo sapiens, UniProt P07949, V804L) (P07949 29-1114 V804L limits assumed): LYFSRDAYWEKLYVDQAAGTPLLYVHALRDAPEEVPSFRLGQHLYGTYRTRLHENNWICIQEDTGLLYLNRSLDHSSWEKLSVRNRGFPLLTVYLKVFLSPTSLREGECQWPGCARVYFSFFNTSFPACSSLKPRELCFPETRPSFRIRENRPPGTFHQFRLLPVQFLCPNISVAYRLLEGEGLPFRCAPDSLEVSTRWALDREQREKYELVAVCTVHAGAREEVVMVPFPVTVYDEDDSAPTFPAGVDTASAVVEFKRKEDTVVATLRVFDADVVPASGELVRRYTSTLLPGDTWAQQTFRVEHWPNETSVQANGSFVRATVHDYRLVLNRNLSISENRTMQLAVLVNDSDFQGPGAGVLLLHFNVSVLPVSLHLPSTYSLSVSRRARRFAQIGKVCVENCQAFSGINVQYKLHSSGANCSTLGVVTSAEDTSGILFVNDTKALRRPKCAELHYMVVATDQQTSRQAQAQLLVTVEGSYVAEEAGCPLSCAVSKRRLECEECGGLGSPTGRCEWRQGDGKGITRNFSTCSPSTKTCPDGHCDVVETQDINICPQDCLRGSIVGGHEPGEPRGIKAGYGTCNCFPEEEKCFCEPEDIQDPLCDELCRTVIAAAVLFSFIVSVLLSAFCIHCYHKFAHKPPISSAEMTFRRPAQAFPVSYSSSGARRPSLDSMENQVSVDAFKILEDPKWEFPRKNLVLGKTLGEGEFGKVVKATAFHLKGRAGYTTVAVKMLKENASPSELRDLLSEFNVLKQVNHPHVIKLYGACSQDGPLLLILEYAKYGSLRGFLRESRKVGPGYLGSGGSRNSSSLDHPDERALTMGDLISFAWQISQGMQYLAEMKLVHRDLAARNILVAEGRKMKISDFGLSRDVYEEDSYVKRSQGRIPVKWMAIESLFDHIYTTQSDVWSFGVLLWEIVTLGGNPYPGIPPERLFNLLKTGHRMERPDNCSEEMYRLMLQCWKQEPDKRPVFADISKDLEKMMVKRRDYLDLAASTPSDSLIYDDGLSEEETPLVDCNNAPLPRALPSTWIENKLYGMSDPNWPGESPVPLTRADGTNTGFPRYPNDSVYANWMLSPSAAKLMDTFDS
Chain of Proto-oncogene tyrosine-protein kinase receptor Ret (Homo sapiens, UniProt P07949, V804M) (P07949 29-1114 V804M limits assumed): as the sequence (P07949 29-1114 V804L limits assumed) above, with L776M counted along it

In the case of `O=C(N[C@@H](c1ccccn1)C1CC1)c1ccc2[nH]nc(-c3ccc(N4[C@H]5CC[C@H]4CC(O)C5)cc3)c2c1` (stereo in doubt; 75), the half-inhibitory concentration (IC50) in data set [1] worked out at 3.1 nM; in data set [3], 1300 nM; in [4], 1300 nM; in data set [7] it was 250 nM; in data set [8] it was 280 nM. For the same molecule, the GI50 in data set [2] is 36 nM; in data set [11], 18 nM. In addition, in data set [5], the half-life at 1 µM was greater than 1 h. The molecule further had an AUC(0-inf) in data set [6] of 3000 ng·h/mL. In data set [9], this molecule had a concentration giving a half-maximal response (EC50) of 14 nM. Also, in data set [10], the GI50 at 120 h was greater than 30000 nM. The fraction unbound in [12] is 0.114; in [13], 0.022.
